Data on 27 compounds can be found in ChEMBL document CHEMBL2406947, “Syntheses and evaluation of novel isoliquiritigenin derivatives as potential dual inhibitors for amyloid-beta aggregation and 5-lipoxygenase” (Eur J Med Chem, 2013).

Experiment [1] can be described thus: Inhibition of potato 5-LOX using linoleic acid as substrate assessed as hydroperoxides production after 5 mins by enzyme immuno assay. More on the design: species or system Solanum tuberosum.
For experiment [2], the target named is T1, Amyloid-beta precursor protein (Homo sapiens, UniProt P05067). Description: Inhibition of amyloid beta (1-42) self-mediated aggregation (unknown origin) after 5 days by thioflavin T fluorescence method.
Experiment [3] is described as follows: Cytotoxicity against human SH-SY5Y cells after 48 hrs by MTT assay. The format is cell-based. The method, boiled down:
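SH-SY5Y cells grown in DMEM with 10% FBS, 1 mM glutamine, penicillin/streptomycin, 5% CO2, 37 °C; seeded 10,000 cells/well, treated after 24 h with 0-100 µM for 48 h; MTT (5 mg/mL stock) added for 4 h, formazan dissolved in DMSO, absorbance at 570 nm.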
On the technique in general: Formazan colour is commonly taken as a measure of viable cells.

Experiment [4] has as its target T1, Amyloid-beta precursor protein. Description: Inhibition of amyloid beta (1 to 42) fibrilation (unknown origin) at 20 uM after 4 days by transmission electron microscopic analysis. The gist of the method: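 Aβ(1-42) at 40 µM final in 50 mM phosphate pH 7.4 incubated at 37 °C for 4 days with or without 20 µM compound; samples applied to carbon-coated grids, water-washed, negatively stained 1 min with 2% uranyl acetate, examined by transmission electron microscopy.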

For experiment [5] the target is unchanged. The experiment can be described thus: Inhibition of amyloid beta (1 to 42) fibrilation (unknown origin) assessed as reduction in beta-sheet structure formation at 10 uM after 2 days by CD spectroscopy assay. The method, boiled down: (§1)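 20 µM Aβ(1-42) incubated with or without 10 µM compound in 50 mM sodium phosphate pH 7.4 at 37 °C for 2 days; CD spectra recorded at 25 °C, 190-260 nm, 1 mm quartz cell, 0.5 nm bandwidth, 10 nm/min; background and compound spectra subtracted.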

Experiment [6] has the same target. Description: Inhibition of amyloid beta (1 to 42) fibrilation (unknown origin) assessed as reduction in […] structure formation at 10 uM after 2 days by CD spectroscopy assay. The gist of the method:
as §1

Each structure is given as a SMILES string. Activity calls are given as the source filed them. The rule behind the calls is not given here.

T1 sequence (P05067 whole entry): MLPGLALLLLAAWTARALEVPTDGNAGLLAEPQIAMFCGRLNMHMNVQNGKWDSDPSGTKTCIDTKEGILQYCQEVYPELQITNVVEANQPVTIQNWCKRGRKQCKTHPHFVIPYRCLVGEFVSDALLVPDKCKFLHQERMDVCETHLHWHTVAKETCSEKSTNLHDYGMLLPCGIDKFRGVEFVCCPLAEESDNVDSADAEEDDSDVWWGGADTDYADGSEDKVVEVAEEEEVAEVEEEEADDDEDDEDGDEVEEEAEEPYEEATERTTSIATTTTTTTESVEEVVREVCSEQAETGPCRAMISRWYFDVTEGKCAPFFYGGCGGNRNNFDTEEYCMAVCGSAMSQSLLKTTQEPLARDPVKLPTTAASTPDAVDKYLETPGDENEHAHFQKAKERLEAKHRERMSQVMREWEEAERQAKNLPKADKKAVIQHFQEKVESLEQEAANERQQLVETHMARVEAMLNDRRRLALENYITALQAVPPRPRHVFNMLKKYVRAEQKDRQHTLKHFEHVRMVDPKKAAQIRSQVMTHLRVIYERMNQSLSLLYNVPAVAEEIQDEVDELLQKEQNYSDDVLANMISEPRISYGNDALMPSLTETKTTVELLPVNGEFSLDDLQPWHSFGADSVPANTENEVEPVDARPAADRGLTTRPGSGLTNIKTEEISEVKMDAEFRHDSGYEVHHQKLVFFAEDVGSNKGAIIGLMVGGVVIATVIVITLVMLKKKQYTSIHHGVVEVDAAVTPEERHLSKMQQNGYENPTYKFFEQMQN

In general, IC50 refers to the point on the concentration scale where inhibition reaches its midpoint. As to `COc1ccc(C(=O)/C=C/c2ccc(C(=O)NC(C)C)cc2)c(O)c1`, the half-maximal inhibitory concentration (IC50) was 22.1 µM in experiment [1], 17.8 µM in experiment [2] and greater than 100 µM in experiment [3].

As for `CCOCCOc1ccc(/C=C/C(=O)c2ccc(OC)cc2O)cc1`, the half-inhibitory concentration (IC50) in experiment [1] was 9.7 µM; in experiment [2], 19.1 µM; in experiment [3] it was greater than 100 µM.

Consider `O=C(/C=C/c1ccc(O)cc1)c1ccc(O)cc1O` [ISOLIQUIRITIGENIN], for which the IC50 in experiment [1] was 18.6 µM; in experiment [2] it was 19.7 µM.

With `COc1ccc(C(=O)/C=C/c2ccc(C(=O)Nc3ccccc3O)cc2)c(O)c1`, the IC50 in experiment [1] was 16.5 µM; in experiment [2], 10.1 µM; in experiment [3], greater than 100 µM.

Take `COc1ccc(C(=O)/C=C/c2ccc(C(=O)N3CCN(C)CC3)cc2)c(O)c1`: the half-inhibitory concentration (IC50) in experiment [1] was 7.9 µM; in experiment [2] it was 2.2 µM; in experiment [3], greater than 100 µM.

Regarding `COc1ccc(C(=O)/C=C/c2ccc(C(=O)Nc3ccccc3OC)cc2)c(O)c1`, the 50% inhibitory concentration (IC50) in experiment [1] is 24.9 µM; in experiment [2], 7.3 µM; in experiment [3] it was greater than 100 µM.

As to `CCCCCCCCCCCCNC(=O)c1ccc(/C=C/C(=O)c2ccc(OC)cc2O)cc1`, the 50% inhibitory concentration (IC50) was 15.7 µM in experiment [1], 15.9 µM in experiment [2] and greater than 100 µM in experiment [3].

`COc1ccc(C(=O)/C=C/c2ccc(C(=O)O)cc2)c(O)c1`: the half-maximal inhibitory concentration (IC50) in experiment [1] was 30.3 µM; in experiment [2] it was 18.5 µM; in experiment [3], greater than 100 µM.

Regarding `COc1ccc(C(=O)/C=C/c2ccc(OCc3ccccc3)cc2)c(O)c1`, the 50% inhibitory concentration (IC50) was 10.2 µM in experiment [1], 7.8 µM in experiment [2] and greater than 100 µM in experiment [3].

For `COc1ccc(C(=O)/C=C/c2ccc(C(=O)N(C)c3ccccc3)cc2)c(O)c1`, the half-maximal inhibitory concentration (IC50) in experiment [1] is 20.4 µM; in experiment [2], 20.1 µM; in experiment [3], greater than 100 µM.

For `CCOCCCOc1ccc(/C=C/C(=O)c2ccc(OC)cc2O)cc1OC`, the IC50 in experiment [1] is 12.4 µM; in experiment [2], 5.8 µM; in experiment [3], greater than 100 µM.

As to `COc1ccc(C(=O)/C=C/c2ccc(OCCCOc3ccccc3)c(OC)c2)c(O)c1`, the IC50 is 13 µM in experiment [1], 10.9 µM in experiment [2] and greater than 100 µM in experiment [3].

In the case of `COc1ccc(C(=O)/C=C/c2ccc(C(=O)N3CCCCC3)cc2)c(O)c1`, the half-maximal inhibitory concentration (IC50) in experiment [1] is 6.8 µM; in experiment [2] it was 5.9 µM; in experiment [3] it was greater than 100 µM.

Consider `COc1ccc(C(=O)/C=C/c2cc(OC)c(OC)cc2OC)c(O)c1`, for which the 50% inhibitory concentration (IC50) in experiment [1] is 14.1 µM; in experiment [2], 10.2 µM; in experiment [3] it was greater than 100 µM.

As for `CCCNC(=O)c1ccc(/C=C/C(=O)c2ccc(OC)cc2O)cc1`, the half-inhibitory concentration (IC50) in experiment [1] was 12.9 µM; in experiment [2], 19.9 µM; in experiment [3] it was greater than 100 µM.

Regarding `COc1ccc(C(=O)/C=C/c2ccc(C(=O)NCCc3ccccc3)cc2)c(O)c1`, the results for the 50% inhibitory concentration (IC50) in experiment [1], in experiment [2] and in experiment [3] were 14.2 µM, 19.1 µM and greater than 100 µM, respectively.

With `CC(Cc1ccc(O)c(O)c1)C(C)Cc1ccc(O)c(O)c1` (stereo unspecified) [NORDIHYDROGUAIARETIC ACID], in experiment [1], the IC50 turned out to be 12.4 µM.

As to `COc1ccc(C(=O)/C=C/c2ccc(C(=O)NCc3ccccc3)cc2)c(O)c1`, the IC50 in experiment [1] is 18 µM; in experiment [2], 18.9 µM; in experiment [3], greater than 100 µM.

For `COc1ccc(C(=O)/C=C/c2ccc(C(=O)N3CCCC3)cc2)c(O)c1`, the figures for the 50% inhibitory concentration (IC50) in experiment [1], in experiment [2] and in experiment [3] were 10.5 µM, 14.6 µM and greater than 100 µM, respectively.

Consider `COc1ccc(/C=C/C(=O)c2ccc(OC)cc2O)cc1`, for which the half-maximal inhibitory concentration (IC50) in experiment [1] is 15.9 µM; in experiment [2], 8.4 µM; in experiment [3] it was greater than 100 µM.

For the compound `COc1ccc(C(=O)/C=C/c2ccc(C(=O)N3CCOCC3)cc2)c(O)c1`, the figures for the concentration for half-maximal inhibition (IC50) in experiment [1], in experiment [2] and in experiment [3] were 6.1 µM, 3.2 µM and greater than 100 µM, respectively. Besides, the inhibition result in experiment [4] and in experiment [5] was “Active” throughout. In addition, the inhibition result in experiment [6] is “inactive”.

For `COc1ccc(C(=O)/C=C/c2cc(Br)c(OCc3ccccc3)c(OC)c2)c(O)c1`, the IC50 was 11.6 µM in experiment [1], 12.5 µM in experiment [2] and greater than 100 µM in experiment [3].

With `COc1ccc(C(=O)/C=C/c2ccc(C(=O)Nc3cc([N+](=O)[O-])ccc3O)cc2)c(O)c1`, the figures for the IC50 in experiment [1], in experiment [2] and in experiment [3] were 11.4 µM, 13.3 µM and greater than 100 µM, respectively.

`CCOCCOc1cccc(/C=C/C(=O)c2ccc(OC)cc2O)c1`: the half-maximal inhibitory concentration (IC50) in experiment [1] was 16.8 µM; in experiment [2], 10.5 µM; in experiment [3], greater than 100 µM.

For `COc1ccc(C(=O)/C=C/c2cc(OC)c(OC)c(OC)c2)c(O)c1`, the figures for the IC50 in experiment [1], in experiment [2] and in experiment [3] were 10.3 µM, 9.7 µM and greater than 100 µM, respectively.

In the case of `COC(=O)c1ccc(/C=C/C(=O)c2ccc(OC)cc2O)cc1`, the IC50 is 35.8 µM in experiment [1], 23.8 µM in experiment [2] and greater than 100 µM in experiment [3].

Regarding `COc1ccc(C(=O)/C=C/c2ccc(C(=O)Nc3ccc(C)cc3C)cc2)c(O)c1`, the values for the concentration for half-maximal inhibition (IC50) in experiment [1], in experiment [2] and in experiment [3] were 16.3 µM, 8.3 µM and greater than 100 µM, respectively.
